Source: PubChem BioAssay (several laboratories)
Rows were chosen to be rich in hits. Some 2% of all compounds tested hit in one or more screens of this group.
NTR1 agonist – NTR1 (human) agonism; P30989; NTR1-U2OS beta-arrestin-GFP spot imaging, agonist mode; activation, % at 20 µM; 330,000 tested, 0.17% active;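 active = activation at or above 40% of the spot to cytoplasm intensity ratio, with at least 20 cells analyzed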;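 also: 0% = DMSO without peptide and 100% = 100 nM NTR1 peptide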
CAL PDZ FP-1 – CAL PDZ (human) peptide binding inhibition. inhibition, % at 24.9 µM. purified CAL PDZ, TMR-peptide fluorescence polarization, 1 h. 300,000 tested, 0.92% active;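 active = mean inhibition of at least 30% with at least half of replicates also reaching 30%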;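 also: 0% = DMSO neutral control and 100% = excess unlabeled competitor peptide PRC23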
PKA-R2B activ – PKA-R2B complex activation | 340,000 tested, 0.079% active | PKA-R2B holoenzyme dissociation, Cy5-IP20 fluorescence polarization; R2B truncated from residue 108, S112A mutant; 0% DMSO only, 100% 113 µM cGMP | P22694+P31323 | activation, % at 11.4 µM;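 active = activation above a cutoff set at the mean over all compounds plus 3 SD, cut at about 18% in these data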;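 also: higher means more holoenzyme dissociation and a rise in polarization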
Target sequence (P31323 whole entry, looked up, other chains not shown, the tested form may be a part): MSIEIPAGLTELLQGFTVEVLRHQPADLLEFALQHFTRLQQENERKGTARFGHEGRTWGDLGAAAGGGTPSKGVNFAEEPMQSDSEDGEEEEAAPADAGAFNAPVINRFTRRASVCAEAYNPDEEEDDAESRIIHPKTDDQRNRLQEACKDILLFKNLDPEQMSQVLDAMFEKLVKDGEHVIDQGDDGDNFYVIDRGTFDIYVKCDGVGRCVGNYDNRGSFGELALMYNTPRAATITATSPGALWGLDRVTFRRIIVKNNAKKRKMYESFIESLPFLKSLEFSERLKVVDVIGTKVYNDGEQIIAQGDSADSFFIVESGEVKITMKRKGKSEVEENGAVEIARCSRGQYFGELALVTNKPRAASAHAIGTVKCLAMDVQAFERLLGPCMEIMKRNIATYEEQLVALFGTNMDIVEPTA
PKA-R1A activ – activators of PKA-R1A complex; P00514+P68181; PKA-R1A dissociation, Cy5-IP20 fluorescence polarization; scaled: DMSO 0%, 113 µM cGMP 100%; activation, % at 11.4 µM; 340,000 tested, 0.083% active;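 active = percent activation above the mean of all tested compounds plus 3 SD, cut at about 19% in these data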;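 also: higher means more PKAc released from R1A so a rise in polarization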
dFosB act-1 – enhances mouse delta FosB homodimer DNA binding | P13346 | purified delta FosB, TAMRA-CDK5 oligo fluorescence polarization; percent of positive-control signal above neutral wells | activation, % at 25 µM | 340,000 tested, 0.99% active | AID 493131;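 active = mean activation above about 17%, with every replicate also reaching it, limit read from the data, passing the limit was not always enough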
CAL PDZ FP-2 – human CAL PDZ-peptide interaction inhibition; 330,000 tested, 0.02% active; AID 504414; inhibition, % at 20 µM; purified CAL PDZ, TMR-peptide fluorescence polarization, 1 h;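 active = highest replicate inhibition of at least 40%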;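 also: plate controls were DMSO neutral control wells for no effect and unlabeled competitor peptide control wells for full effect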
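material = purified tagged CAL PDZ domain construct (CerCALP) | compound dosing = 20 µM, one dose | times = 1 h at RT | measured by = fluorescence polarization from S- and P-plane intensities, G-factor corrected | read-out = inhibition from polarization loss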
dFosB act-2 – delta FosB (mouse) homodimer activation; shares compounds with dFosB act-1; purified delta FosB, TAMRA-CDK5 oligo fluorescence polarization; normalised: neutral wells 0, positive control 100; activation, % at 24.9 µM; 2,400 tested, under 10 active; AID 588690;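 active = highest replicate activation at or above 34% and every replicate reaching that threshold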;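 also: higher polarization means more probe DNA bound by delta FosB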
The depositor's hits bear a star; u = inconclusive; x = no result given.

SMILES	NTR1 agonist	CAL PDZ FP-1	PKA-R2B activ	PKA-R1A activ	dFosB act-1	CAL PDZ FP-2	dFosB act-2
Cc1ccc2[nH]c3c(=O)n(CC(=O)NCc4ccco4)ncc3c2c1	-1.3	-4.4	-3.8	-0.9	26.1*	-1.6	1.6
CC1CCCN(C(=O)COC(=O)c2cc(Br)ccc2O)C1 (centres undefined)	-2.8	x	-7.7	5.6	-7.3	0.3	x
Cc1ccc(C23CC4CC(CC(C(=O)N(C)C)(C4)C2)C3)cc1	4.3	-5.6	-9.1	4.6	0.4	-1.7	x
CN(CCc1ccccc1)C1CCCN(S(=O)(=O)N(C)C)C1 (centres undefined)	-1.4	7.1	4.9	-0.9	2.0	-0.9	x
CCN(C(=O)COC(=O)c1ccccc1Cc1ccccc1)c1c(N)n(Cc2ccccc2)c(=O)[nH]c1=O	x	3.0	-2.6	3.3	-3.1	-0.4	x
COc1ccccc1CCNC(=O)C1CC(=O)N(c2ccccc2F)C1 (centres undefined)	x	x	1.5	-2.5	x	x	x
Cc1cccc(NC(=O)CCCC(=O)OC(C)C(=O)c2ccccc2)c1 (centres undefined)	-1.4	-3.0	1.7	11.6	-2.4	-2.5	x
CCOC(=O)/C(C#N)=C1/C=CN(c2ccc(C)cc2)C=N1	1.6	0.6	-8.9	-3.0	3.7	-3.0	x
Cc1ccc(CNC(=S)Nc2ccc(NS(=O)(=O)c3ccc(C)cc3)cc2)cc1	14.2	-0.7	3.8	1.2	18.8*	-1.3	2.8
CCc1ccc(CNC(=O)C2CCCN(c3nnc(C)c4c(C)n(-c5ccccc5)nc34)C2)cc1 (centres undefined)	19.9	63.8*	-5.7	-4.8	30.9*	-2.3	u
CCOc1ccccc1NC(=O)c1cc(C(=O)c2cc(Br)ccc2O)coc1=N	7.8	-2.6	3.0	2.5	33.0*	-1.0	3.9
COc1ccc(CNC(=O)CCC(=O)N2CCN(S(=O)(=O)c3cc([N+](=O)[O-])ccc3C)CC2)cc1	-0.5	2.4	-0.7	-5.0	-2.7	0.4	x
CC[C@@]12C(=O)N(c3ccc(OC)cc3)C(=O)N1[C@H](c1ccc(Cl)cc1)[C@@H]1C(=O)N(C3CCCCC3)C(=O)[C@@H]12	-0.6	-2.9	2.7	-1.8	5.3	-0.5	x
COc1ccc(Cc2nnc(NC(=O)c3cccc(F)c3)s2)cc1OC	-1.2	13.6	-11.4	-7.3	18.8*	-0.8	2.0
Cc1ccccc1C(=O)Nc1nnc(CC(=O)N/N=C/c2ccco2)s1	1.1	-0.6	-9.2	-6.1	39.6*	-2.8	5.2
Cn1c(SCC(=O)c2ccc3c(c2)NC(=O)CO3)nc2ccccc21	1.9	x	-3.0	-4.0	38.6*	-0.9	9.9
COc1ccc(NS(=O)(=O)c2ccc(OCC(=O)N3CCOCC3)cc2)cc1	0.9	-3.4	-5.2	-6.1	-7.7	-0.4	x
O=C(Oc1ccccc1)c1cccnc1Oc1ccccc1	0.7	4.2	-0.9	-3.6	-5.1	1.3	x
COc1ccc(/C=C/C(=O)Nc2c(C)nn(C)c2C)cc1COc1ccc(Cl)cc1Br	4.1	1.5	0.8	0.9	130.8*	-3.0	-7.0
COc1ccc(/C=C/C(=O)OCC(=O)Nc2c(C)cccc2C)cc1	0.0	0.9	-13.4	-9.3	25.5*	-1.9	-14.5
Cc1ccc(C)c(NC(=O)Cn2nnc(C(=O)NCc3ccco3)c2N)c1	0.5	-1.8	9.6	-2.5	29.9*	-2.2	-4.8
CC1=C(C(N)=O)C(c2cccnc2)n2nc(SCc3ccccc3Cl)nc2N1 (centres undefined)	-1.8	-0.3	-2.2	-8.7	101.1*	-0.6	4.5
O=C(Nc1ccc(-c2ccc3nncn3n2)cc1)c1ccc(Br)o1	-0.6	-5.8	-10.9	-0.6	54.0*	-3.9	3.6
O=C1COc2ccc(C(=O)CSc3nc4ccccc4c(=O)n3-c3ccc(Cl)c(Cl)c3)cc2N1	3.1	6.2	2.3	1.2	56.3*	-3.8	1.1
Cc1c(C(=O)Nc2ccc(F)cc2)cn2c(nc3ccccc32)c1C#N	1.5	-3.2	-0.5	0.2	33.5*	-0.1	-0.7
SMILES	NTR1 agonist	CAL PDZ FP-1	PKA-R2B activ	PKA-R1A activ	dFosB act-1	CAL PDZ FP-2	dFosB act-2
O=C(Cn1c2ccccc2c(=O)c2ccccc21)Nc1ccccc1F	0.6	-1.3	4.8	5.1	37.5*	0.0	-2.4
C/C(=N\NC(=O)CNC(=O)c1ccc(F)cc1)c1ccco1	0.8	-0.1	1.1	-5.1	-1.0	-1.9	x
O=C(CCNS(=O)(=O)c1ccccc1)NNC(=O)COc1ccc(Cl)cc1	-0.7	-5.6	1.9	1.8	1.4	-0.3	x
O=C(COc1ccc(Cl)cc1Cl)Nc1c(-c2cccs2)nc2ccccn12	0.2	2.8	-5.8	-17.7	118.7*	0.4	1.6
COc1ccc(-n2c(Cc3cc(=O)[nH]c(=O)[nH]3)nnc2SCC(=O)N2CCC(C)CC2)cc1	-0.4	1.6	-7.3	8.1	13.6	-0.1	x
O=C(Cc1nnc(NC(=O)c2cccc([N+](=O)[O-])c2)s1)NCc1ccccc1	1.1	-1.2	-0.5	-16.3	13.5	-1.7	x
CCOC(=O)C1CCCN(S(=O)(=O)c2ccc(C)cc2)C1 (centres undefined)	0.3	-2.6	-0.3	1.5	-9.6	-0.6	x
CN(C)CCCN(C(=O)c1cc(Cl)sc1Cl)c1nc2cc3c(cc2s1)OCO3	5.8	3.1	-1.9	1.4	12.4	-4.0	x
CCOc1ccc(/C=N/NC(=O)c2nnn(-c3nonc3N)c2COc2ccc(F)cc2)cc1	-0.9	-4.6	-4.8	-13.5	40.1*	0.1	-1.1
CC(=O)Oc1ccc(C(=O)Nc2cccc(C(=O)c3cccc(NC(=O)c4ccc(OC(C)=O)cc4)c3)c2)cc1	2.7	1.1	4.4	4.0	56.7*	-1.7	2.0
Cc1ccc(-n2c(-c3ccc(Br)cc3)c[n+]3c2CCc2ccc4cccnc4c2-3)cc1	x	-3.0	0.9	-2.5	25.6*	-7.4	u
O=C1C2C3C=CC(C3)C2C(=O)N1c1ccc2ccccc2c1 (centres undefined)	-1.0	-2.9	3.2	4.1	-6.9	-0.8	x
COc1ccccc1/C=C(\NC(=O)c1ccc(OC)c(OC)c1)C(=O)Nc1cc([N+](=O)[O-])ccc1C	1.4	-0.2	-3.3	-3.6	28.1*	-2.2	-1.6
COc1ccc2cc(CN(CC3COCCO3)S(=O)(=O)c3ccc(Cl)cc3)c(=O)[nH]c2c1 (centres undefined)	1.1	-1.0	-4.3	-5.2	38.6*	-0.4	-1.0
